Assay results from ChEMBL document CHEMBL4190404, “Synthesis and characterization of amino acid substituted sunitinib analogues for the treatment of AML” (Bioorg Med Chem Lett, 2018).

Test system: Receptor-type tyrosine-protein kinase FLT3 (Homo sapiens), P36888 [UNDEFINED MUTATION]
Assay: Inhibition of FLT3 ITD mutant (unknown origin) using TAMRA-Src- tide as substrate at 12.5 uM after 1 hr by fluorescence polarization assay relative to control
Conditions: not given
Method in brief: (§1)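 FLT3-ITD kinase inhibition by fluorescence polarization IMAP assay; each compound tested at 12.5 and 1.25 μM; percent inhibition, average of two parallel measurements.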

Sequence of Receptor-type tyrosine-protein kinase FLT3 (Homo sapiens), P36888 [UNDEFINED MUTATION] (P36888 whole entry, looked up, change not shown): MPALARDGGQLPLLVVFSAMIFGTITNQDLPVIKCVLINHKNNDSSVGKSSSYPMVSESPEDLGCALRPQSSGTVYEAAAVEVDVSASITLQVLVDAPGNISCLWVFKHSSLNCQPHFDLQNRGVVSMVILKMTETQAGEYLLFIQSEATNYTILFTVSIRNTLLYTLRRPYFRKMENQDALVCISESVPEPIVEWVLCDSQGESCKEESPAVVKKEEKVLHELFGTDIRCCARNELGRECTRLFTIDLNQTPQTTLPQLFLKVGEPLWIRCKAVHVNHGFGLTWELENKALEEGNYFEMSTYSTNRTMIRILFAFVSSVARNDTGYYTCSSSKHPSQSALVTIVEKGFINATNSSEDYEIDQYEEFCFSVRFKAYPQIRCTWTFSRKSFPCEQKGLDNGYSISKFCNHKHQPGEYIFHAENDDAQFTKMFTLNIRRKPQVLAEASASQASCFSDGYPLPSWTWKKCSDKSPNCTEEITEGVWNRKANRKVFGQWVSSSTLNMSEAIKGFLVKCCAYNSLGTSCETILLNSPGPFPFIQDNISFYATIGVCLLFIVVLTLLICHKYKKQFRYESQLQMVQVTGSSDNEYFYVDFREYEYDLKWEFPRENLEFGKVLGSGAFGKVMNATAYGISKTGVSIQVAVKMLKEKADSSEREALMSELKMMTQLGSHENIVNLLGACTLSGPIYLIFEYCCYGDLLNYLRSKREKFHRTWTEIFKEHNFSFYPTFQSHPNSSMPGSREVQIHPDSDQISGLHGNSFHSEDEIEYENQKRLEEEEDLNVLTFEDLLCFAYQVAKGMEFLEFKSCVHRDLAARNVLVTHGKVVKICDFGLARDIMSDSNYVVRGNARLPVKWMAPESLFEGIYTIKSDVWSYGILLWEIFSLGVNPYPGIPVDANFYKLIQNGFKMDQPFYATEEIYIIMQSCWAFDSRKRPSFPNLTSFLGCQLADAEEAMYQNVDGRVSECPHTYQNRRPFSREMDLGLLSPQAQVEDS

Going from `COC(=O)CC[C@@H](NC(=O)c1c(C)[nH]c(/C=C2\C(=O)Nc3ccc(C(=O)N[C@@H](Cc4ccccc4)C(=O)OC)cc32)c1C)C(=O)OC` to `COC(=O)CC[C@@H](NC(=O)c1ccc2c(c1)/C(=C/c1[nH]c(C)c(C(=O)N[C@@H](Cc3ccccc3)C(=O)OC)c1C)C(=O)N2)C(=O)OC`, the inhibition falls from 94.8% to 49.6%.

Compared with `COC(=O)c1ccc2c(c1)/C(=C/c1[nH]c(C)c(C(=O)N[C@H](Cc3ccccc3)C(=O)OC)c1C)C(=O)N2`, `COC(=O)c1ccc2c(c1)/C(=C/c1[nH]c(C)c(C(=O)N[C@H](Cc3ccccc3)C(=O)O)c1C)C(=O)N2` is higher in inhibition: 80.6% for the first, greater than 100% for the second.

Going from `COC(=O)[C@H](Cc1ccccc1)NC(=O)c1c(C)[nH]c(/C=C2\C(=O)Nc3ccc(C(=O)N[C@H](Cc4ccccc4)C(=O)O)cc32)c1C` to `COC(=O)[C@@H](Cc1ccccc1)NC(=O)c1c(C)[nH]c(/C=C2\C(=O)Nc3ccc(C(=O)N[C@H](Cc4ccccc4)C(=O)O)cc32)c1C`, the inhibition rises from 94.8% to greater than 100%.

Going from `COC(=O)[C@H](Cc1ccccc1)NC(=O)c1c(C)[nH]c(/C=C2\C(=O)Nc3ccc(C(=O)N[C@H](Cc4ccccc4)C(=O)OC)cc32)c1C` to `COC(=O)[C@H](Cc1ccccc1)NC(=O)c1ccc2c(c1)/C(=C/c1[nH]c(C)c(C(=O)N[C@H](Cc3ccccc3)C(=O)OC)c1C)C(=O)N2`, the inhibition falls from 70.3% to 67.7%.

First: COC(=O)CC[C@H](NC(=O)c1ccc2c(c1)/C(=C/c1[nH]c(C)c(C(=O)N[C@H](CCC(=O)OC)C(=O)OC)c1C)C(=O)N2)C(=O)OC
Second: COC(=O)CC[C@@H](NC(=O)c1ccc2c(c1)/C(=C/c1[nH]c(C)c(C(=O)N[C@H](Cc3ccccc3)C(=O)OC)c1C)C(=O)N2)C(=O)OC
The inhibition of the first is higher: 81.9% for the first, 32.8% for the second.

`COC(=O)CC[C@H](NC(=O)c1ccc2c(c1)/C(=C/c1[nH]c(C)c(C(=O)N[C@H](Cc3ccccc3)C(=O)O)c1C)C(=O)N2)C(=O)OC` and `COC(=O)CC[C@@H](NC(=O)c1c(C)[nH]c(/C=C2\C(=O)Nc3ccc(C(=O)N[C@@H](Cc4ccccc4)C(=O)O)cc32)c1C)C(=O)OC` cannot be ordered by inhibition: greater than 100% for the first, greater than 100% for the second.

First: COC(=O)[C@@H](Cc1ccccc1)NC(=O)c1ccc2c(c1)/C(=C/c1[nH]c(C)c(C(=O)O)c1C)C(=O)N2
Second: COC(=O)[C@@H](Cc1ccccc1)NC(=O)c1c(C)[nH]c(/C=C2\C(=O)Nc3ccc(C(=O)O)cc32)c1C
The inhibition of the first is lower: 27.5% for the first, greater than 100% for the second.

First: CCOC(=O)c1c(C)[nH]c(/C=C2\C(=O)Nc3ccc(C(=O)N[C@H](Cc4ccccc4)C(=O)OC)cc32)c1C
Second: COC(=O)[C@@H](Cc1ccccc1)NC(=O)c1ccc2c(c1)/C(=C/c1[nH]c(C)c(C(=O)N[C@H](Cc3ccccc3)C(=O)OC)c1C)C(=O)N2
The inhibition of the first is higher: 92.2% for the first, 85.8% for the second.

In the case of `CCOC(=O)c1c(C)[nH]c(/C=C2\C(=O)Nc3ccc(C(=O)N[C@H](CCC(=O)OC)C(=O)OC)cc32)c1C`, the inhibition is reported as 79.3%.

Test system: Receptor-type tyrosine-protein kinase FLT3 (Homo sapiens), P36888 [UNDEFINED MUTATION]
Assay: Inhibition of FLT3 ITD mutant (unknown origin) using TAMRA-Src- tide as substrate at 1.25 uM after 1 hr by fluorescence polarization assay relative to control
Conditions: not given
Method in brief: as §1

First: COC(=O)CC[C@@H](NC(=O)c1c(C)[nH]c(/C=C2\C(=O)Nc3ccc(C(=O)N[C@@H](Cc4ccccc4)C(=O)OC)cc32)c1C)C(=O)OC
Second: COC(=O)CC[C@@H](NC(=O)c1ccc2c(c1)/C(=C/c1[nH]c(C)c(C(=O)N[C@@H](Cc3ccccc3)C(=O)OC)c1C)C(=O)N2)C(=O)OC
The inhibition of the first is higher: 53.5% for the first, 8.2% for the second.

Compared with `COC(=O)c1ccc2c(c1)/C(=C/c1[nH]c(C)c(C(=O)N[C@H](Cc3ccccc3)C(=O)OC)c1C)C(=O)N2`, `COC(=O)c1ccc2c(c1)/C(=C/c1[nH]c(C)c(C(=O)N[C@H](Cc3ccccc3)C(=O)O)c1C)C(=O)N2` is higher in inhibition: 47% for the first, 91% for the second.

First: COC(=O)[C@H](Cc1ccccc1)NC(=O)c1c(C)[nH]c(/C=C2\C(=O)Nc3ccc(C(=O)N[C@H](Cc4ccccc4)C(=O)O)cc32)c1C
Second: COC(=O)[C@@H](Cc1ccccc1)NC(=O)c1c(C)[nH]c(/C=C2\C(=O)Nc3ccc(C(=O)N[C@H](Cc4ccccc4)C(=O)O)cc32)c1C
The inhibition of the first is lower: 18.6% for the first, 66.4% for the second.

Compared with `COC(=O)[C@H](Cc1ccccc1)NC(=O)c1c(C)[nH]c(/C=C2\C(=O)Nc3ccc(C(=O)N[C@H](Cc4ccccc4)C(=O)OC)cc32)c1C`, `COC(=O)[C@H](Cc1ccccc1)NC(=O)c1ccc2c(c1)/C(=C/c1[nH]c(C)c(C(=O)N[C@H](Cc3ccccc3)C(=O)OC)c1C)C(=O)N2` is higher in inhibition: 29% for the first, 35.4% for the second.

First: COC(=O)CC[C@H](NC(=O)c1ccc2c(c1)/C(=C/c1[nH]c(C)c(C(=O)N[C@H](CCC(=O)OC)C(=O)OC)c1C)C(=O)N2)C(=O)OC
Second: COC(=O)CC[C@@H](NC(=O)c1ccc2c(c1)/C(=C/c1[nH]c(C)c(C(=O)N[C@H](Cc3ccccc3)C(=O)OC)c1C)C(=O)N2)C(=O)OC
The inhibition of the first is higher: 43.2% for the first, 12.1% for the second.

Compared with `COC(=O)CC[C@H](NC(=O)c1ccc2c(c1)/C(=C/c1[nH]c(C)c(C(=O)N[C@H](Cc3ccccc3)C(=O)O)c1C)C(=O)N2)C(=O)OC`, `COC(=O)CC[C@@H](NC(=O)c1c(C)[nH]c(/C=C2\C(=O)Nc3ccc(C(=O)N[C@@H](Cc4ccccc4)C(=O)O)cc32)c1C)C(=O)OC` is higher in inhibition: 70.3% for the first, 90.9% for the second.

Going from `COC(=O)[C@@H](Cc1ccccc1)NC(=O)c1ccc2c(c1)/C(=C/c1[nH]c(C)c(C(=O)O)c1C)C(=O)N2` to `COC(=O)[C@@H](Cc1ccccc1)NC(=O)c1c(C)[nH]c(/C=C2\C(=O)Nc3ccc(C(=O)O)cc32)c1C`, the inhibition rises from 76.7% to 97.4%.

Compared with `CCOC(=O)c1c(C)[nH]c(/C=C2\C(=O)Nc3ccc(C(=O)N[C@H](Cc4ccccc4)C(=O)OC)cc32)c1C`, `COC(=O)[C@@H](Cc1ccccc1)NC(=O)c1ccc2c(c1)/C(=C/c1[nH]c(C)c(C(=O)N[C@H](Cc3ccccc3)C(=O)OC)c1C)C(=O)N2` is lower in inhibition: 61.3% for the first, 35.4% for the second.

`CCOC(=O)c1c(C)[nH]c(/C=C2\C(=O)Nc3ccc(C(=O)N[C@H](CCC(=O)OC)C(=O)OC)cc32)c1C` was tested, and the inhibition was 3.1%.

Test system: MV4-11
Assay: Antiproliferative activity against human MV4-11 cells after 72 hrs by Celltiter-Glo luminescent cell viability assay
Format: functional, cell-based
Conditions: MV4-11, 72 h
Method in brief: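 MV4-11 leukaemia cells, 72 h proliferation assay, luminescence read-out; IC50 determined from concentration–response.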

Compared with `COC(=O)CC[C@@H](NC(=O)c1c(C)[nH]c(/C=C2\C(=O)Nc3ccc(C(=O)N[C@@H](Cc4ccccc4)C(=O)OC)cc32)c1C)C(=O)OC`, `COC(=O)CC[C@@H](NC(=O)c1ccc2c(c1)/C(=C/c1[nH]c(C)c(C(=O)N[C@@H](Cc3ccccc3)C(=O)OC)c1C)C(=O)N2)C(=O)OC` is 1.5-fold lower in IC50: 25.4 µM for the first, 16.8 µM for the second. The second is the more potent here.

First: COC(=O)c1ccc2c(c1)/C(=C/c1[nH]c(C)c(C(=O)N[C@H](Cc3ccccc3)C(=O)OC)c1C)C(=O)N2
Second: COC(=O)c1ccc2c(c1)/C(=C/c1[nH]c(C)c(C(=O)N[C@H](Cc3ccccc3)C(=O)O)c1C)C(=O)N2
The IC50 of the first is 13-fold lower: 0.3 µM for the first, 3.9 µM for the second.

`COC(=O)[C@H](Cc1ccccc1)NC(=O)c1c(C)[nH]c(/C=C2\C(=O)Nc3ccc(C(=O)N[C@H](Cc4ccccc4)C(=O)OC)cc32)c1C` and `COC(=O)[C@H](Cc1ccccc1)NC(=O)c1ccc2c(c1)/C(=C/c1[nH]c(C)c(C(=O)N[C@H](Cc3ccccc3)C(=O)OC)c1C)C(=O)N2` are within 1.5-fold of each other in IC50: 2.5 µM for the first, 3.3 µM for the second.

First: COC(=O)[C@@H](Cc1ccccc1)NC(=O)c1ccc2c(c1)/C(=C/c1[nH]c(C)c(C(=O)O)c1C)C(=O)N2
Second: CCOC(=O)c1c(C)[nH]c(/C=C2\C(=O)Nc3ccc(C(=O)N[C@H](Cc4ccccc4)C(=O)OC)cc32)c1C
The IC50 of the first is 2.2-fold lower: 0.6 µM for the first, 1.3 µM for the second.

Compared with `COC(=O)CC[C@@H](NC(=O)c1ccc2c(c1)/C(=C/c1[nH]c(C)c(C(=O)N[C@H](Cc3ccccc3)C(=O)OC)c1C)C(=O)N2)C(=O)OC`, `COC(=O)[C@@H](Cc1ccccc1)NC(=O)c1ccc2c(c1)/C(=C/c1[nH]c(C)c(C(=O)N[C@H](Cc3ccccc3)C(=O)OC)c1C)C(=O)N2` is 3.6-fold lower in IC50: 10.3 µM for the first, 2.9 µM for the second. The second is the more potent here.
